Assay outcomes as filed in PubChem BioAssay.
MC4R barr agon – activates human MC4R beta-arrestin recruitment; P32245; U2OS MC4R beta-arrestin complementation, luminescence; percent of melanotan II response, DMSO zero; activation, % at 8.9 µM; 360,000 compounds, 0.98% hits;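 active = activation above a per-plate cutoff, the mean activation of sample wells on that plate plus 3 SD, cut at about 8% in these data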
Exocytosis inh – lytic granule exocytosis inhibition. TALL-104 LAMP-1 surface exposure, flow cytometry; cells stimulated with thapsigargin and PMA. inhibition, % at 10 µM. 360,000 compounds, 0.66% hits;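 active = inhibition above about 55%, limit read from the data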
NTR1 ag – NTR1 (human) agonism. P30989. NTR1-U2OS beta-arrestin-GFP spot imaging, agonist mode. activation, % at 20 µM. 330,000 compounds, 0.17% hits;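 active = activation at or above 40% of the spot to cytoplasm intensity ratio, with at least 20 cells analyzed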;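 also: 0% = DMSO without peptide and 100% = 100 nM NTR1 peptide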
sPLA2-III inh – Blocks human group III sPLA2 activity. AID 743126. 370,000 compounds, 0.56% hits. QFRET BODIPY PC-A2 liposome hydrolysis, fluorescence. inhibition, % at 12.2 µM. Q9NZ20;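 active = inhibition above mean plus 3 SD of compounds lying within the high and low control bounds, cut at about 19% in these data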;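 also: 0% = median of test compound wells and 100% = no enzyme DMSO wells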
Target sequence (Q9NZ20 whole entry, looked up): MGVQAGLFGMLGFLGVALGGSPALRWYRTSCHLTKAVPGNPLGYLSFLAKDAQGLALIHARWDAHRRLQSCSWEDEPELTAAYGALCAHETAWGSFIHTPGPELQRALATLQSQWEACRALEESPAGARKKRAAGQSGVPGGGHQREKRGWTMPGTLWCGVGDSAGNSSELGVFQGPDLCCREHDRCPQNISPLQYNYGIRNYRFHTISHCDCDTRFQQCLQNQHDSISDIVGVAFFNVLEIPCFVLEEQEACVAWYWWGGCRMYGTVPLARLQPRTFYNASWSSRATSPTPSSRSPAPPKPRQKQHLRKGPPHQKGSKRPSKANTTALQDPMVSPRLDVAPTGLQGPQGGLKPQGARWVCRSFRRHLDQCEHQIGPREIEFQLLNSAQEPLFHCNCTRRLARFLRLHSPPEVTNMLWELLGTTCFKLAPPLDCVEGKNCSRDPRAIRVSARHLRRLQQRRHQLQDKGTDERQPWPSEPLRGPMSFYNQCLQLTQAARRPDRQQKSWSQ
MC4R antag cAMP – blocks human MC4R cAMP signaling | P32245 | MC4R-expressing cells, MTII-stimulated cAMP, LANCE TR-FRET | inhibition, % at 6.5 µM | 360,000 compounds, 0.48% hits | AID 540295;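 active = inhibition above its plate's cutoff, the mean of tested wells on that plate plus 3 SD, cut at about 29% in these data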;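 also: 0% = Melanotan II alone and 100% = Melanotan II plus saturating MCL0020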
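Assay system: U2OS-MC4R stable cell line; Also added: Melanotan II; Technique: Eu-cAMP/anti-cAMP TR-FRET, emission 671 nm; Times: 30-min compound, 1-h challenge, 1-h detection, room temperature.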
Bfl-1 A1 inh – inhibitors of the anti-apoptotic protein A1, read as caspase activation. MEF A1-2A-BIM cells, Caspase-Glo 3/7 luminescence, 3 h; percent of clofoctol response, vehicle zero. caspase activation, % (no concentration beside the values). 330,000 compounds, 0.066% hits. AID 2462;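 active = over half of replicate activation scores above 10%, or exactly half above 10 with the replicate mean above 10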
hGIII sPLA2 conf – human GIII-sPLA2 inhibition, confirmation; shares compounds with sPLA2-III inh; inhibition, % at 12.2 µM; 2,000 compounds, 34% hits; recombinant hGIII-sPLA2, BODIPY PC-A2 QFRET fluorescence;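 active = mean inhibition across triplicates above the hit cutoff set in the earlier primary screen, cut at about 19% in these data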;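 also: 0% = enzyme with DMSO and 100% = DMSO wells lacking enzyme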
BODIPY interf – 535nm fluorescence interference, HGIII-sPLA2 counter-screen. shares compounds with sPLA2-III inh. BODIPY FL product fluorescence interference, QFRET. inhibition, % at 12.2 µM. 2,000 compounds, 8.5% hits. AID 743282;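 active = average inhibition above the solvent-only control mean plus 3 SD, cut at about 6% in these data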;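 also: 0% = DMSO with substrate plus product and 100% = DMSO with substrate alone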
Starred values were filed as active, the others as inactive. The list is not random: actives were taken first. Their share in the collection is about 2.5%.

Results for COc1ccc(C(NC(=O)C(C)C)c2ccc3cccnc3c2O)cc1 (stereo unspecified) ?
MC4R barr agon: 0; Exocytosis inh: -3; NTR1 ag: 1; sPLA2-III inh: 23*; MC4R antag cAMP: -1; Bfl-1 A1 inh: -1; hGIII sPLA2 conf: 19*; BODIPY interf: -14

What do the screens show for `COC(=O)[C@H]1C[C@@]2(CC=C(C)C)c3ccccc3N(C(=O)OC(C)(C)C)[C@H]2N1C(=O)OC(C)(C)C`?
sPLA2-III inh: 2

Results for COc1ccccc1Cn1[nH]nnc1=S ?
MC4R barr agon: -1; Exocytosis inh: -1; NTR1 ag: -1; sPLA2-III inh: 22*; MC4R antag cAMP: 12; Bfl-1 A1 inh: -1; hGIII sPLA2 conf: 13; BODIPY interf: -2

Results for COC(=O)[C@@]12CCCCC3=C1N(CCC3)C(=O)[C@H]2CC(=O)N1CCN(C(=O)C2CC2)CC1 ?
sPLA2-III inh: 5

What do the screens show for `Cc1ccc(-n2c(=S)[nH]c3c(oc4ccccc43)c2=O)cc1`?
MC4R barr agon: -2; Exocytosis inh: -2; NTR1 ag: 0; sPLA2-III inh: 25*; MC4R antag cAMP: 11; Bfl-1 A1 inh: -1; hGIII sPLA2 conf: 5; BODIPY interf: -3

Results for C=CCn1c(O)c(N=NC(=S)Nc2ccccc2F)c2cc(S(=O)(=O)N3CCOCC3)ccc21 ?
MC4R barr agon: -5; Exocytosis inh: 2; NTR1 ag: 3; sPLA2-III inh: 21*; MC4R antag cAMP: 5; Bfl-1 A1 inh: 0; hGIII sPLA2 conf: 26*; BODIPY interf: -11

What do the screens show for `COC(=O)C1=NN(c2cccc(C)c2)C2C(=O)N(c3ccccc3OC)C(=O)C12` (stereo unspecified)?
MC4R barr agon: -1; Exocytosis inh: 2; NTR1 ag: 1; sPLA2-III inh: 20*; MC4R antag cAMP: 16; Bfl-1 A1 inh: 1; hGIII sPLA2 conf: -2; BODIPY interf: -2

Results for Nc1c(C(=O)Nc2ccc(S(=O)(=O)N3CCCC3)cc2)sc2nc3cc4c(cc3cc12)CCC4 ?
MC4R barr agon: -1; Exocytosis inh: -2; sPLA2-III inh: -15; MC4R antag cAMP: 19; Bfl-1 A1 inh: -1

How did COc1ccc(OC)c(S(=O)(=O)N2CCCC(c3noc(-c4ccc(C)cc4)n3)C2)c1 (stereo unspecified) do in these assays?
sPLA2-III inh: 0

How did CCCNC(=S)N1CCC(C(=O)c2ccc(OC)cc2)CC1 do in these assays?
MC4R barr agon: 1; Exocytosis inh: 1; NTR1 ag: 3; sPLA2-III inh: 21*; MC4R antag cAMP: -6; Bfl-1 A1 inh: 0; hGIII sPLA2 conf: 14; BODIPY interf: -7

What do the screens show for `O=C(NNC(=S)NC1CC2C=CC1C2)c1cccnc1` (stereo unspecified)?
MC4R barr agon: 1; Exocytosis inh: -4; NTR1 ag: -1; sPLA2-III inh: 22*; MC4R antag cAMP: 3; Bfl-1 A1 inh: 0; hGIII sPLA2 conf: 21*; BODIPY interf: -8

What do the screens show for `CCN(c1ccccc1)S(=O)(=O)c1ccc(OC)c(NC(=O)CNC)c1`?
MC4R barr agon: 0; Exocytosis inh: 9; NTR1 ag: 0; sPLA2-III inh: -5; MC4R antag cAMP: 1; Bfl-1 A1 inh: 0

Results for COc1ccc(/C=N/NC(=O)c2ccc3c(c2)OCCO3)cc1[N+](=O)[O-] ?
MC4R barr agon: 3; Exocytosis inh: 0; NTR1 ag: -1; sPLA2-III inh: 24*; MC4R antag cAMP: -3; Bfl-1 A1 inh: 0; hGIII sPLA2 conf: 7; BODIPY interf: -3

How did CCOC(=O)N1CCN(C(=O)C[C@@H]2C(=O)N3CCCC4=C3[C@@]2(C(=O)OC)CCCC4)CC1 do in these assays?
sPLA2-III inh: 0
